The values below come from ChEMBL document CHEMBL1921795, “Discovery, synthesis, and structure-activity relationship development of a series of N-4-(2,5-dioxopyrrolidin-1-yl)phenylpicolinamides (VU0400195, ML182): characterization of a novel positive allosteric modulator of the metabotropic glutamate receptor 4 (mGlu(4)) with oral efficacy in an …” (J Med Chem, 2011).

Data set [1] deals with T1, Metabotropic glutamate receptor 4 (Homo sapiens, UniProt Q14833). The experiment in a line: Positive allosteric modulator activity at human mGlu4 receptor expressed in CHO cells expressing Gqi5 by calcium mobilization assay. Background: A change in cytosolic calcium serves as a functional read-out for many receptors and channels.
A further data set has as its target Cytochrome P450 2D6 (Homo sapiens, UniProt P10635). Briefly: Inhibition of CYP2D6 in human liver microsomes using […] as substrate. It is filed as ADME, Microsome. An outline of the steps:
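Pooled human liver microsomes (0.1 mg/mL) with probe cocktail (phenacetin 10 µM, diclofenac 5 µM, dextromethorphan 5 µM, midazolam 2 µM) in 0.1 M phosphate pH 7.4; compound 100 nM–30 µM in duplicate, 15 min preincubation at 37 °C, then 1 mM NADPH for 8 min. LC/MS/MS of metabolite formation; IC50 derived.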

Another data set addresses Cytochrome P450 2C9 (Homo sapiens, UniProt P11712). The experiment in a line: Inhibition of CYP2C9 in human liver microsomes using diclofenac as substrate.
A further data set has as its target Cytochrome P450 3A4 (Homo sapiens, UniProt P08684). The experiment in a line: Inhibition of CYP3A4 in human liver microsomes using […] as substrate. It is filed as ADME, Microsome. For orientation: Liver microsomes are a subcellular fraction often used to study metabolism.
The target in data set [2] is Metabotropic glutamate receptor 4 (Rattus norvegicus) (UniProt P31423). The experiment in a line: Positive allosteric modulation of rat mGlu4 receptor assessed as potentiation of glutamate-induced thallium flux relative to (-)-PHCCC. The arrangement: concentration or dose not given beside the values.
The subject of another data set is Nucleic Acid. The experiment in a line: Ratio of drug level in brain to plasma in ip dosed rat. It is filed as ADME, organism-based.
Data set [3] concerns the target Metabotropic glutamate receptor 4 (Rattus norvegicus, UniProt P31423). The experiment in a line: Positive allosteric modulator activity at rat mGlu4 receptor by thallium flux assay.
Data set [4] has as its target Metabotropic glutamate receptor 4 (Rattus norvegicus) (UniProt P31423). Briefly: Positive allosteric modulator activity at rat mGlu4 receptor by thallium flux assay at 30 uM relative to glutamate.
The next data set has as its target T2, Cytochrome P450 1A2 (Homo sapiens, UniProt P05177).
T2 sequence (P05177 whole entry): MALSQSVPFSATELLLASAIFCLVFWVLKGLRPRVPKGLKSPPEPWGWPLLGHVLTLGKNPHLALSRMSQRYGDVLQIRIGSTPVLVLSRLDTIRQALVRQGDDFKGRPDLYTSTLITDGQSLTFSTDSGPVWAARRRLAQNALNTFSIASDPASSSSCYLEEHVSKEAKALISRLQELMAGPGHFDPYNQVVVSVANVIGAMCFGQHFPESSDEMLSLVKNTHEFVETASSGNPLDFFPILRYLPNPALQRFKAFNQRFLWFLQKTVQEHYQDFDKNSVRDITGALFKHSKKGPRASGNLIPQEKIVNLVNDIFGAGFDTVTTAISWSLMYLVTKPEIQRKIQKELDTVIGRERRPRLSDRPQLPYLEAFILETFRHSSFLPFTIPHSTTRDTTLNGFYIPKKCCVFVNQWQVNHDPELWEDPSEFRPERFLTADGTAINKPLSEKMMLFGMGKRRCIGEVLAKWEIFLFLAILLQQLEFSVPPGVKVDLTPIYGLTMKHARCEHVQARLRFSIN
Briefly: Inhibition of CYP1A2 in human liver microsomes using phenacetin as substrate.

For data set [5], the system named is Plasma. Briefly: Fraction unbound in rat plasma by equilibrium dialysis. In kind it is ADME, cell-free. A digest of the protocol: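 Rat plasma spiked with compound, equilibrium dialysis against 25 mM phosphate buffer pH 7.4 for 4 h at 37 °C with shaking; both chambers matrix-matched, acetonitrile-extracted and quantified by LC/MS/MS; triplicate.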
On the technique in general: In equilibrium dialysis only unbound substance equilibrates across the membrane.

For data set [6], the target named is T1, Metabotropic glutamate receptor 4. Briefly: Positive allosteric modulation of human mGlu4 receptor expressed in CHO cells coexpressing Gqi5 assessed as potentiation of glutamate-induced calcium mobilization relative to (-)-PHCCC. It is filed as functional, cell-based. A digest of the protocol:
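CHO cells stably expressing human mGlu4 with chimeric Gqi5, plated overnight, loaded 45 min at 37 °C with 1 µM Fluo-4 AM. Compound (10-point, 1:3 dilutions) was added about 2.5 min before an EC20 glutamate, then EC80 glutamate 2 min later. Ca2+ fluorescence read at 470/540 nm. Four-parameter logistic fit.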

A further data set has as its target Cytochrome P450 2C19 (Homo sapiens, UniProt P33261). The experiment in a line: Inhibition of CYP2C19 in human liver microsomes using S-mephenytoin as substrate. In kind it is ADME, Microsome.
In data set [7] the target is Metabotropic glutamate receptor 6 (Homo sapiens, UniProt O15303). The experiment in a line: Positive allosteric modulator activity at human mGlu6 receptor at 10 uM by thallium flux assay. An outline of the steps:
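Cells expressing human mGlu6 with GIRK channels, thallium flux double-addition protocol. 10 µM compound or vehicle was added, then a full glutamate concentration-response 2.5 min later. A left shift >2-fold was scored as potentiator activity. A right shift >2-fold or max depression ≥75% was scored as antagonist activity. Mean ± SEM of three experiments in singlicate.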

In data set [8] the test system is Brain. Briefly: Fraction unbound in rat brain homogenate by equilibrium dialysis. It is filed as ADME, tissue-based.
Data set [9] can be described thus: Intrinsic clearance in rat hepatic microsomes at 1 uM by LC/MS/MS analysis. In kind it is ADME, Microsome. The note with it: rat liver microsomes.
The nature of data set [10]: Intrinsic clearance in human hepatic microsomes. In kind it is ADME, Microsome. The note with it: human liver microsomes.
Data set [11] concerns Plasma. The experiment in a line: Fraction unbound in human plasma. In kind it is ADME, cell-free.
The test system of data set [12] is Rattus norvegicus. Briefly: AUC (0 to 24 hrs) in Sprague-Dawley rat at 10 mg/kg, po by LC/MS analysis. It is filed as ADME, organism-based, Plasma. Details: time < 24 hr, dose 10 mg/kg, route oral. The note with it: in vivo.
Data set [13] has as its system Brain. Briefly: AUC (0 to 6 hrs) in Sprague-Dawley rat brain at 10 mg/kg, po. It is filed as ADME, organism-based. The arrangement: time < 6 hr, dose 10 mg/kg, route oral. The note with it: in vivo.
Data set [14] has as its system Rattus norvegicus. The experiment in a line: Cmax in Sprague-Dawley rat at 10 mg/kg, po by LC/MS analysis. It is filed as ADME, organism-based. To be noted: in vivo. Details: dose 10 mg/kg, route oral.
Data set [15] is described as follows: AUC (0 to 6 hrs) in Sprague-Dawley rat hepatic portal vein plasma at 10 mg/kg, po. The arrangement: time < 6 hr, dose 10 mg/kg, route oral. It is filed as ADME, organism-based.
Data set [16] deals with Rattus norvegicus. The experiment in a line: Oral bioavailability in Sprague-Dawley rat at 10 mg/kg by LC/MS analysis. To be noted: in vivo. It is filed as ADME, organism-based.
Data set [17] has as its system Rattus norvegicus. Briefly: Volume of distribution at steady state in Sprague-Dawley rat at 1 mg/kg, iv by LC/MS analysis. The note with it: in vivo. Details: dose 1 mg/kg, route intravenous. It is filed as ADME, organism-based. An outline of the steps:
(§1)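 Male Sprague-Dawley rats (n=2, 250-300 g), carotid and jugular cannulated; 1 mg/kg iv via jugular catheter in 20% DMSO/80% saline. Arterial blood from pre-dose to 24 h, EDTA plasma analysed by LC/MS/MS; noncompartmental analysis of individual profiles.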

A short description of data set [18]: Ratio of AUC in brain to plasma in Sprague-Dawley rat.
For data set [19], the system named is Rattus norvegicus. The experiment in a line: AUC (0 to 24 hrs) in Sprague-Dawley rat at 1 mg/kg, iv by LC/MS analysis. In kind it is ADME, organism-based, Plasma. The arrangement: time < 24 hr, dose 1 mg/kg, route intravenous. The note with it: in vivo. An outline of the steps: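 Male Sprague-Dawley rats (n=2, 250-300 g) with carotid artery and jugular vein catheters, acclimated about one week, fed ad libitum. Dose given through the jugular catheter in 20% DMSO/80% saline at 1 mL/kg. Carotid blood drawn pre-dose and at 2, 7, 15, 30 min and 1, 2, 4, 7, 24 h into chilled EDTA tubes. Plasma measured by LC/MS/MS; parameters from noncompartmental analysis of individual profiles.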

Data set [20] concerns Rattus norvegicus. The experiment in a line: Half life in Sprague-Dawley rat at 1 mg/kg, iv by LC/MS analysis. In kind it is ADME, organism-based. Details: dose 1 mg/kg, route intravenous. To be noted: in vivo. An outline of the steps:
as §1

Sequence of Cytochrome P450 2C9 (P11712 whole entry): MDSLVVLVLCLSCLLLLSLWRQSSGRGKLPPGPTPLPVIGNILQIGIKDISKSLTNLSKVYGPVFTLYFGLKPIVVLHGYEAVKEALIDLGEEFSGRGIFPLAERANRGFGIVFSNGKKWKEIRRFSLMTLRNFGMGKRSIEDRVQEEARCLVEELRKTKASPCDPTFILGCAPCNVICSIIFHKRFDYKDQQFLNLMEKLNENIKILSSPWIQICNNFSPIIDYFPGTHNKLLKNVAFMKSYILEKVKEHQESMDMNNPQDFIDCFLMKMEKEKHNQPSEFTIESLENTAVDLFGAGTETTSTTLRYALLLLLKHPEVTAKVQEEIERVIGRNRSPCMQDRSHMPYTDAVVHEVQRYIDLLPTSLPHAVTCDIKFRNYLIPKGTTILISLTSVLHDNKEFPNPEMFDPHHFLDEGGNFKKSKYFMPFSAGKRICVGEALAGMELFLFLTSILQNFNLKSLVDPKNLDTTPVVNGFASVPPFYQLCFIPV
Sequence of Cytochrome P450 2D6 (P10635 whole entry): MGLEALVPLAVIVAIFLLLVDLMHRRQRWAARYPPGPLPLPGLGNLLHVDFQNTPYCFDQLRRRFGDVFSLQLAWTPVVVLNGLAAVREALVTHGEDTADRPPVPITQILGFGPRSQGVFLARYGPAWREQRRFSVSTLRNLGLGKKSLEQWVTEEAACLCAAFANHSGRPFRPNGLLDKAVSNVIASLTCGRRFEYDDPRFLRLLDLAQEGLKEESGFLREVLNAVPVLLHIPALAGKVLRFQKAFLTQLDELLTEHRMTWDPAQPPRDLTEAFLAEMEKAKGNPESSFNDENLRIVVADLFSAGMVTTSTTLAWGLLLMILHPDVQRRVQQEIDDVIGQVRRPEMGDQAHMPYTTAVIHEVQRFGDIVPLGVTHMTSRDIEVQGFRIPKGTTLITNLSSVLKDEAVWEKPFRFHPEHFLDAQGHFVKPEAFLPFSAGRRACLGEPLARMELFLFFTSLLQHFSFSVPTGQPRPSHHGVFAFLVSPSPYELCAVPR
T1 sequence (Q14833 whole entry): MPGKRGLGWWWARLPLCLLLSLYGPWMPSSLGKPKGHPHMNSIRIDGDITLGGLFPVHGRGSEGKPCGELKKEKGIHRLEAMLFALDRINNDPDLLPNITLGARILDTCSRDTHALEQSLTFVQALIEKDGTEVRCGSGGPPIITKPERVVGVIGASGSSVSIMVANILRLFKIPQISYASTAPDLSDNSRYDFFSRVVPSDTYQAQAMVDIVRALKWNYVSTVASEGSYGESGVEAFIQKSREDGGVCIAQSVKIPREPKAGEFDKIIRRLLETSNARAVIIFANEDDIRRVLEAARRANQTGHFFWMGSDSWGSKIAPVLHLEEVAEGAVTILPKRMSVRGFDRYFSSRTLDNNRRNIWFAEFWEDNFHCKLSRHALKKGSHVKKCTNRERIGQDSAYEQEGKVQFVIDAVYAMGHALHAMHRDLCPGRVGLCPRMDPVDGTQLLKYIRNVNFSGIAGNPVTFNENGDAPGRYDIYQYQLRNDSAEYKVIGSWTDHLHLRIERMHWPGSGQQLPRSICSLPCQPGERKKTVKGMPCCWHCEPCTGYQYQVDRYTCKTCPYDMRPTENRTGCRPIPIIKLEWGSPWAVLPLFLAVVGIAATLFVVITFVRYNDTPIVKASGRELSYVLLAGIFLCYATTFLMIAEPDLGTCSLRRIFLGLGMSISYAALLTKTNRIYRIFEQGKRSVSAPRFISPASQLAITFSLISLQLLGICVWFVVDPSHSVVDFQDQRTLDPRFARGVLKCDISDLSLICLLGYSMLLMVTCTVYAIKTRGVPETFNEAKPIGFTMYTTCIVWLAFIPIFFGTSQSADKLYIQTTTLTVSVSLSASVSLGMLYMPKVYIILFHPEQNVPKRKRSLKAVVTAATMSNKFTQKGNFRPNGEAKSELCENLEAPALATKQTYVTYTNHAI
Sequence of Metabotropic glutamate receptor 4 (Rattus norvegicus) (P31423 whole entry): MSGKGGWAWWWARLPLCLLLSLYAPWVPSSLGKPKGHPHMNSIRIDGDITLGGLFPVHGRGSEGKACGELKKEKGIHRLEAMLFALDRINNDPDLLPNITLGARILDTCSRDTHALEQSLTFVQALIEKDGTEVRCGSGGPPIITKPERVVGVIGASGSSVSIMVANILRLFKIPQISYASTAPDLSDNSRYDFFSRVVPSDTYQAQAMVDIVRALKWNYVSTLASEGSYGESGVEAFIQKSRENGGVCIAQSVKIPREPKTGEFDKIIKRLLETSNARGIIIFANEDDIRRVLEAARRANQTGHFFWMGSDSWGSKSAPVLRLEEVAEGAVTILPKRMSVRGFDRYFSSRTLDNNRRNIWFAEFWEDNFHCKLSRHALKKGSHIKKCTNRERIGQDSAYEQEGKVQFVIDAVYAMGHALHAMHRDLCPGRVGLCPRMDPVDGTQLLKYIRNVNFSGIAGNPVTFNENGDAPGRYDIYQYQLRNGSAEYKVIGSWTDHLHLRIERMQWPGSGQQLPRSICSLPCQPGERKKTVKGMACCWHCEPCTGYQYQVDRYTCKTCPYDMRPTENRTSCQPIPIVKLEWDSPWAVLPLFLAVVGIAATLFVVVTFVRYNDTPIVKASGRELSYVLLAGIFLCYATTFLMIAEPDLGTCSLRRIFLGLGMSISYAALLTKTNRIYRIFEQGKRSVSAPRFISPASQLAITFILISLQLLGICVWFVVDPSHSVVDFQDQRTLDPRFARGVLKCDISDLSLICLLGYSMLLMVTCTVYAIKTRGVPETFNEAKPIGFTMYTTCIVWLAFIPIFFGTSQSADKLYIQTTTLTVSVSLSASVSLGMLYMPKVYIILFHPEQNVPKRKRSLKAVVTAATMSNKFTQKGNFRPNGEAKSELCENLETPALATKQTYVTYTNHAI
Sequence of Cytochrome P450 2C19 (P33261 whole entry): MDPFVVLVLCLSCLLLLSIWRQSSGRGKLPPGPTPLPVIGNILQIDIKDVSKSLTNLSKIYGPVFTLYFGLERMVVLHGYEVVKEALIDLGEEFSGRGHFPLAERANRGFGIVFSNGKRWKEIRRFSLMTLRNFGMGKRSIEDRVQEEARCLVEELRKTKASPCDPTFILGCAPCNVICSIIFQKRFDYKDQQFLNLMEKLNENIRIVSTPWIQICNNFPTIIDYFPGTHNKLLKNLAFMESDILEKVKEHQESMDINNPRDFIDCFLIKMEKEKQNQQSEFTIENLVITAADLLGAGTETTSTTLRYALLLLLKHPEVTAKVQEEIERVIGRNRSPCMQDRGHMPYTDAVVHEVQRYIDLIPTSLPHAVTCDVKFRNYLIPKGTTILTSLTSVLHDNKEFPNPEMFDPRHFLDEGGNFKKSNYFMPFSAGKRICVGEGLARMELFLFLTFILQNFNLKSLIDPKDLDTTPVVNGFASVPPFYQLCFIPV
Sequence of Cytochrome P450 3A4 (P08684 whole entry): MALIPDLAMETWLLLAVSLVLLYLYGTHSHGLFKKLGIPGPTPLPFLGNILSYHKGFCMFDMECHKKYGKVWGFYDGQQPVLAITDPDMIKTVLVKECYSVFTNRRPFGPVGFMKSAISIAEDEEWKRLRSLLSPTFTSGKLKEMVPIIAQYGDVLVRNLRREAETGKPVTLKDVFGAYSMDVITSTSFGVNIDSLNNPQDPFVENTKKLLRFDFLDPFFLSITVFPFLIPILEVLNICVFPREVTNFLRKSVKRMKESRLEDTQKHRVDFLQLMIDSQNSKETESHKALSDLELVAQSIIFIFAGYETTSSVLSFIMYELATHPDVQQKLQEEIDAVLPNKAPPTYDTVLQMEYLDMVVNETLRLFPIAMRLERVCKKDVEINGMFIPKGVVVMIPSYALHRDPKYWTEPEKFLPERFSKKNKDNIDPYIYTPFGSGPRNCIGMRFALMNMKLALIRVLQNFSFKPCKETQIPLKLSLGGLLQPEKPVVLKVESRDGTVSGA
Sequence of Metabotropic glutamate receptor 4 (Rattus norvegicus, UniProt P31423) (P31423 whole entry): as the sequence (P31423 whole entry) above
Sequence of Metabotropic glutamate receptor 6 (O15303 whole entry): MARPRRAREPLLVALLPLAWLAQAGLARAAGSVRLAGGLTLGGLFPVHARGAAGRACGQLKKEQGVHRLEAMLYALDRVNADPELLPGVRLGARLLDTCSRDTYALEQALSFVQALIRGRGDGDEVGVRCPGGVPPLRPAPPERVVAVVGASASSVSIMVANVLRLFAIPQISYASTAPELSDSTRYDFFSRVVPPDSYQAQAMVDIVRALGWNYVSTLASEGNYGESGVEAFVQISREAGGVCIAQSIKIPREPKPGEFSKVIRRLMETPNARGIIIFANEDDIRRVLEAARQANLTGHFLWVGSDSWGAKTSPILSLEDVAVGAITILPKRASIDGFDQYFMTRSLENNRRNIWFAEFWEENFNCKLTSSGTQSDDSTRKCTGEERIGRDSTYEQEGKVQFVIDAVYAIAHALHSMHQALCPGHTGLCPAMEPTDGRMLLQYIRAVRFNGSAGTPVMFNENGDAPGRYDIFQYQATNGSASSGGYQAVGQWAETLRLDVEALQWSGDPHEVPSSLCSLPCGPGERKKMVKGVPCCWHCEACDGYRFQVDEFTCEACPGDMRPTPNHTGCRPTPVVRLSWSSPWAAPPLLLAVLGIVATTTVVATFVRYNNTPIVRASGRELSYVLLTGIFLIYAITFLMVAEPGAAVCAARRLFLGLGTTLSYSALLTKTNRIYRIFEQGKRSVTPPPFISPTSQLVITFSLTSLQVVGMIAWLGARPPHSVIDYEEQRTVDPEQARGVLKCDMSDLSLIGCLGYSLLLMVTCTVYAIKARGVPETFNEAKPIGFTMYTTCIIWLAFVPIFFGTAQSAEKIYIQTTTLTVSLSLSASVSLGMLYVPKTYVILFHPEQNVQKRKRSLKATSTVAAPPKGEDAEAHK

On to `O=C(Nc1ccc(N2S(=O)(=O)c3ccccc3S2(=O)=O)cc1)c1ccccn1`, for which the results for the EC50 in data set [1] and in data set [3] were 0.136 µM and 0.165 µM, respectively. For the same compound, the half-inhibitory concentration (IC50) on Cytochrome P450 2D6, against Cytochrome P450 2C9, on Cytochrome P450 3A4 and at Cytochrome P450 1A2 was over 30 µM each time. The values for the Activity in [2] and in data set [6] were 124% and 99.7%, respectively. In the data set with Nucleic Acid, the BPR was 0.085. The fold change (FC) in [4] was 5.2. In the data set with Plasma [5], the Fu is listed as 3.8%.

On to `O=C(Nc1ccc(N2C(=O)[C@@H]3[C@H](C2=O)[C@@H]2C=C[C@H]3C2)c(Cl)c1)c1ccccn1` (mixture of isomers), for which the 50% inhibitory concentration (IC50) at Cytochrome P450 2C19, at Cytochrome P450 2D6, against Cytochrome P450 2C9 and at Cytochrome P450 1A2 was over 30 µM in each case. In addition, in data set [7], the 50% effective concentration (EC50) is over 10 µM. The Fu is given as 7.6% in the data set on Brain [8], 4.1% with Plasma [11] and 3.2% with Plasma [5]. The compound also yielded a CLint scaled at 1 µM in data set [9] of 3.18 L/h/kg. The compound also gave an intrinsic metabolic clearance (CLint scaled) in [10] of 1.18 L/h/kg.

`Cl.O=C(Nc1ccc(N2C(=O)[C@@H]3[C@H](C2=O)[C@@H]2C=C[C@H]3C2)c(Cl)c1)c1ccccn1`: the AUC is 4.354 µg·h/mL in the data set with Rattus norvegicus [12], 800 nM·h in the data set with Brain [13] and 0.454 µg·h/mL in the data set on Rattus norvegicus [19]. Also, the highest concentration (Cmax) in the data set on Rattus norvegicus [14] came to 0.238 µg/mL. In data set [15], this compound showed an exposure AUC(0-t) at 6 h of 8.48 nM·h. This compound came in with a F in the data set with Rattus norvegicus [16] of 97%. In the data set with Rattus norvegicus [17], the Vdss came out at 18 L/kg. The Kp in data set [18] is 0.93. Also, in the data set with Rattus norvegicus [20], the t1/2 is recorded as 40.4 min.

A word on the EC50: it is the concentration needed to bring the measured effect to its halfway point. The term IC50 denotes the point on the concentration scale where inhibition reaches its midpoint. As a reminder, the CLint scaled is the rate of metabolic loss divided by the concentration. As a reminder, the AUC is the area under the concentration-time curve, a measure of exposure. A word on the Cmax: it is the highest concentration seen after dosing. Broadly, the AUC(0-t) is the area under the concentration-time curve up to a stated or last time point. One may read the Vdss as the apparent volume that relates the amount in the body to the concentration in plasma or blood. The Kp is the ratio of the level in a tissue or fluid to that in plasma or blood.
